Results reported in ChEMBL document CHEMBL5126663, “Cellular Stress-Induced Metabolites in Escherichia coli” (J Nat Prod, 2022).
pEC50: −log10 of the molar value. Calls of active or inactive are those of the source. The calls are words filed in the database; no cut-off is given here.

Legend:
[1] = Antioxidant activity assessed as DPPH radical scavenging activity incubated for 35 mins under dark condition; assay type: functional
How it was run: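 DMSO stocks (100 mM) added to freshly prepared 0.2 mM DPPH in methanol, two-fold serially diluted, kept dark 35 min, absorbance read at 517 nm. Background absorbance from a parallel methanol-only (no DPPH) plate subtracted. Scavenging % = 100 × (Acontrol−Asample)/Acontrol; n = 3; ascorbic acid positive control.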

[2] = molecular target: T1, Aryl hydrocarbon receptor (Homo sapiens, UniProt P35869); assay: Agonist activity at AhR in human HT29-Lucia AhR cells measured after 24 hrs by Quanti-luc gold luminescence assay; assay type: cell-based; conditions: DDE = dose-dependent effect
T1 sequence (P35869 whole entry): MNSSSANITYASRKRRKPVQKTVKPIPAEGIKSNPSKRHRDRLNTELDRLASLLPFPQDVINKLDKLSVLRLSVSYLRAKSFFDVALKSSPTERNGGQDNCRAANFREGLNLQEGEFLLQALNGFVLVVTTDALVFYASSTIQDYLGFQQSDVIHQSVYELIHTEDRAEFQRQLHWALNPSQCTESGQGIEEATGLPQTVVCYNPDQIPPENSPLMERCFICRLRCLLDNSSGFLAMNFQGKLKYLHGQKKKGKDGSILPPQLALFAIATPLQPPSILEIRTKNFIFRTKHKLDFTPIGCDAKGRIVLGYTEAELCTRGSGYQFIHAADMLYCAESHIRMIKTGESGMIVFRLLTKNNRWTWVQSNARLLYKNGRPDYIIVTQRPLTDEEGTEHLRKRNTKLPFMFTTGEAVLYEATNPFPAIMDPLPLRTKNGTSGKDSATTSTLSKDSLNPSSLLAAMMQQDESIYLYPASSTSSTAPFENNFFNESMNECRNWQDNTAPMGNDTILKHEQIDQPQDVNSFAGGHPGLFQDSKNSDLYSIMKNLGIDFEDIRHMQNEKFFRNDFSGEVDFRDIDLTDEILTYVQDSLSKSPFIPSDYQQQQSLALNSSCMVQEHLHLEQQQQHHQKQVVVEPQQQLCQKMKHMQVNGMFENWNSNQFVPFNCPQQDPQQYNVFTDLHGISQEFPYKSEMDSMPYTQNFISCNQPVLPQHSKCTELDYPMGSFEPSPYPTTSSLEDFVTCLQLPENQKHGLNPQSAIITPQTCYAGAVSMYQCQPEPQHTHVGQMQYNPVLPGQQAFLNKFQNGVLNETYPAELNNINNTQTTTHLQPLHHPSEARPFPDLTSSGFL
How it was run: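 HT29-Lucia AhR reporter cells seeded ~50,000 cells/well; ligand or DMSO vehicle added (ITE positive control, unstimulated negative control) for 24 h. Secreted Lucia luciferase in supernatant detected with QUANTI-Luc Gold luminescence. Triplicate; expressed as fold-change relative to DMSO-treated cells.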

[3] = Increase in IL-17A Katushka/IL-10eGFP/Foxp3RFP reporter mouse cell trace violet-labelled CD4+ T cell derived TGF-beta1/IL-6/IL-23-polarized Th17 cell proliferation at 10 to 20 uM measured after 3 days by flow cytomtery; assay type: toxicity, cell-based; conditions: th17, 72 h, dose 10-20 µM, time 3 day
How it was run: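 Same Th17-polarized, CellTrace Violet-labelled reporter-mouse CD4+ T cells; compound or DMSO added after 1–3 days, then 3 more days culture. Proliferation by flow cytometry as percentage of viable CD4+ cells having undergone 7 or more divisions (CellTrace Violet dilution); n = 4.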

[4] = (§1) Immunomodulatory activity in IL-17A Katushka/IL-10eGFP/Foxp3RFP reporter mouse cell trace violet-labelled CD4+ T cell derived TGF-beta1/IL-6/IL-23-polarized Th17 cells assessed as increase in IL-10 positive cell population at 5 to 20 uM measured after 3 days by flow cytomtery relative to control; assay type: functional; conditions: dose 5-20 µM; time 3 day
How it was run: (§2)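 Naïve CD4+ T cells from spleen and lymph nodes of 2 triple reporter mice, CellTrace Violet-labelled, polarized in Click's medium with 5% FBS, anti-CD3/anti-CD28, anti-IFNγ, anti-IL-4, IL-23, IL-6 and TGF-β1. Compound or DMSO added after 1–3 days, cultured 3 more days; flow cytometry on viable CD4+ cells (IL-17A Katushka, IL-10 eGFP). Fold change vs DMSO; n = 4.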

[5] = as §1, with “in IL-10/IL-17” for “in IL-10”; assay type: functional; conditions: dose 5-20 µM; time 3 day; how it was run: as §2
Th17 [6] = assay: Immunomodulatory activity in IL-17A Katushka/IL-10eGFP/Foxp3RFP reporter mouse cell trace violet-labelled CD4+ T cell derived TGF-beta1/IL-6/IL-23-polarized Th17 cells assessed as increase in IL-17 positive cell population at 5 to 20 uM measured after 3 days by flow cytomtery; assay type: functional, cell-based; conditions: dose 5-20 µM, time 3.0 day; how it was run: as §2
Th17 [7] = assay: Immunomodulatory activity in IL-17A Katushka/IL-10eGFP/Foxp3RFP reporter mouse cell trace violet-labelled CD4+ T cell derived TGF-beta1/IL-6/IL-23-polarized Th17 cells assessed as increase in IL-10/IL-17 positive cell population at 5 to 20 uM measured after 3 days by flow cytomtery; assay type: functional, cell-based; conditions: dose 5-20 µM, time 3.0 day; how it was run: as §2

O=c1[nH]c(=O)c2nc(-c3ccc(O)cc3)c(=O)n(C[C@H](O)[C@H](O)[C@H](O)CO)c2[nH]1
Activity [1]: Active

O=c1[nH]c(=O)c2nc(-c3c[nH]c4ccccc34)c(=O)n(C[C@H](O)[C@H](O)[C@H](O)CO)c2[nH]1
Activity [2]: Dde | Activity [3]: Non-Toxic | fold change (FC) [4]: 2 | fold change (FC) [5]: 2 | pEC50 [1]: 4.49

O=c1[nH]c(=O)c2nc(-c3ccccc3)c(=O)n(C[C@H](O)[C@H](O)[C@H](O)CO)c2[nH]1
Activity [1]: Active

O=C1O[C@H]([C@@H](O)CO)C(O)=C1O [ASCORBIC ACID]
Activity (Th17 [6]): Active | Activity (Th17 [7]): Active | pEC50 [1]: 4.52
